This is an account of results in PubChem BioAssay.

Each structure is given as a SMILES string. Activity calls are given as the source filed them.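 The calls were made as follows, unless noted: active = GFP response above 150% of the DMSO level; inconclusive = fewer than 70 events counted for a yeast strain; inactive = the rest.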

The nature of assay [1]: hit retest on RPL19A-GFP reporter strain – cell-based, S. cerevisiae, flow cytometry, cherry picks, mother/daughter gates, confirmation (AID 2270;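 active = GFP response below 50% of the DMSO control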). The following applies: 3 h, at 10 µM, stronger effect = lower value, 100 = same GFP as DMSO wells.
The nature of assay [2]: yeast TOR pathway reporter LAP4-GFP change – cell-based, cherry picks, flow cytometry, mother/daughter gates, confirmation (AID 2271;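 active = GFP response above 150% of the DMSO control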;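 also: ratio of sample to DMSO plate mean so 100% equals DMSO level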). The following applies: S. cerevisiae LAP4-GFP strain, 3 h, at 10 µM, stronger effect = higher value, 100 means same as DMSO control. An outline of the steps: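 Material: Alexa Fluor 633-labelled Saccharomyces cerevisiae GFP-fusion strain, single-plex | Amount: Yeast cells seeded at OD600 of 0.2 | Buffer or medium: SC growth medium | Schedule: 3 h exposure, 30 °C | Measured by: HT flow cytometry, GFP fluorescence channel | Evaluation: % GFP response vs DMSO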
For orientation: In flow cytometry, cells or beads pass a laser one at a time.

The nature of assay [3]: TOR pathway reporter MEP2-GFP, retest of hits – S. cerevisiae, flow cytometry GFP, cherry picks, confirmation (AID 2272;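 active = GFP response above 150% of the DMSO control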;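 also: ratio of well signal to plate DMSO mean so 100% equals DMSO level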). The following applies: S. cerevisiae MEP2-GFP strain, 3 h, at 10 µM, stronger effect = higher value.
A short description of assay [4]: yeast AGP1-GFP fluorescence change, single-dose – cell-based, flow cytometry, S. cerevisiae, cherry picks, confirmation (AID 2273).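 Also: median GFP channel fluorescence over the whole cell population gate.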 The following applies: S. cerevisiae AGP1-GFP strain, 3 h, at 10 µM.
Assay [5] is described as follows: TOR pathway CIT2 reporter hit retest – S. cerevisiae, GFP fusion, cherry picks, mother/daughter gates, confirmation (AID 2274). As to conditions: S. cerevisiae CIT2-GFP strain, flow cytometry, 3 h, at 10 µM, stronger effect = higher value.
Where [6] appears, read: measured here: daughter cell gate.
[7] abbreviates: measured here: mother cell gate.
[8] abbreviates: measured here: daughter cell gate response.
Setting [9] is: measured here: mother cell gate response.

In the case of `O=C(CN1C(=O)c2cccc3cccc(c23)C1=O)N1CCCCCC1`, the GFP response vs DMSO was 102% (inactive) in assay [1], 101% in assay [1] (setting [6]), 101% in assay [1] (setting [7]) and 94.7% (inactive) in assay [3]. For the same molecule, the GFP response relative to DMSO in assay [2] was 97% (inactive); in assay [2] (setting [8]), 94.2%; in assay [2] (setting [9]), 98.4%. Also, the GFP response, % of DMSO in assay [4] was 100% (inactive); in assay [5] it was 100% (inactive); in assay [5] (setting [6]), 101%; in assay [5] (setting [7]), 101%.

For `O=c1oc2cc(Oc3c([N+](=O)[O-])cc(C(F)(F)F)cc3[N+](=O)[O-])ccc2c2c1CCCC2`, the GFP response vs DMSO in assay [1] is 95.4% (inactive); in assay [1] (setting [6]), 90.7%; in assay [1] (setting [7]), 86.8%; in assay [3] it was 105% (inactive). Also, the figures for the GFP response relative to DMSO in assay [2], in assay [2] (setting [8]) and in assay [2] (setting [9]) were 246% (active), 153% and 249%, respectively. The GFP response, % of DMSO in assay [4] is 108% (inactive); in assay [5], 100% (inactive); in assay [5] (setting [6]), 97.4%; in assay [5] (setting [7]) it was 94.4%.

As for `O=C(O)c1ccccc1SC1CC(=O)N(c2ccc3c(c2)OCO3)C1=O` (centres undefined), the GFP response vs DMSO in assay [1] was 97.6% (inactive); in assay [1] (setting [6]) it was 102%; in assay [1] (setting [7]) it was 93.8%; in assay [3], 103% (inactive). Further, the results for the GFP response relative to DMSO in assay [2], in assay [2] (setting [8]) and in assay [2] (setting [9]) were 106% (inactive), 102% and 108%, respectively. For the same molecule, the GFP response, % of DMSO in assay [4] is 102% (inactive); in assay [5] it was 95.8% (inactive); in assay [5] (setting [6]) it was 99.3%; in assay [5] (setting [7]) it was 94.9%.

For the molecule `CCOC(=O)Cc1csc(NC(=O)CSc2nnc(-c3ccc(C)cc3)o2)n1`, the GFP response vs DMSO in assay [1] is 101% (inactive); in assay [1] (setting [6]), 98.8%; in assay [1] (setting [7]), 101%; in assay [3] it was 104% (inactive). The GFP response relative to DMSO in assay [2] was 103% (inactive); in assay [2] (setting [8]), 101%; in assay [2] (setting [9]) it was 101%. The GFP response, % of DMSO in assay [4] is 104% (inactive); in assay [5], 104% (inactive); in assay [5] (setting [6]), 98.3%; in assay [5] (setting [7]), 105%.

As for `COc1ccc(C(=O)/C(=C/O)N=Nc2ccc(F)cc2)cc1`, the GFP response vs DMSO in assay [1] is 99.1% (inactive); in assay [1] (setting [6]), 97.8%; in assay [1] (setting [7]) it was 98.6%; in assay [3] it was 102% (inactive). Besides, the GFP response relative to DMSO in assay [2] is 106% (inactive); in assay [2] (setting [8]) it was 89.3%; in assay [2] (setting [9]), 109%. Moreover, the GFP response, % of DMSO in assay [4] was 91.4% (inactive); in assay [5] it was 83.5% (inactive); in assay [5] (setting [6]), 85.3%; in assay [5] (setting [7]), 80.5%.

For the molecule `COC(=O)c1sc(-c2ccc(C(C)(C)C)cc2)cc1NC(=O)CCC(=O)O`, the GFP response vs DMSO in assay [1] is 98.6% (inactive); in assay [1] (setting [6]) it was 97.3%; in assay [1] (setting [7]), 98.9%; in assay [3] it was 100% (inactive). In addition, the GFP response relative to DMSO in assay [2] was 98.7% (inactive); in assay [2] (setting [8]), 95.6%; in assay [2] (setting [9]), 100%. The GFP response, % of DMSO in assay [4] is 95.4% (inactive); in assay [5], 97.8% (inactive); in assay [5] (setting [6]), 96.5%; in assay [5] (setting [7]), 98.7%.

`Cc1cc(=O)[nH]c(-n2nc(C)cc2C)n1`: the GFP response vs DMSO in assay [1] was 98% (inactive); in assay [1] (setting [6]), 99.1%; in assay [1] (setting [7]) it was 97.8%; in assay [3] it was 105% (inactive). Besides, the GFP response relative to DMSO in assay [2] is 101% (inactive); in assay [2] (setting [8]), 101%; in assay [2] (setting [9]) it was 100%. For the same molecule, the GFP response, % of DMSO in assay [4] was 99.8% (inactive); in assay [5], 94.4% (inactive); in assay [5] (setting [6]) it was 97.4%; in assay [5] (setting [7]), 91.9%.

For `COc1ccc(Sc2ncnc3onc(C)c23)cc1`, the GFP response vs DMSO in assay [1] was 96.7% (inactive); in assay [1] (setting [6]), 96.1%; in assay [1] (setting [7]) it was 95.4%; in assay [3], 103% (inactive). The values for the GFP response relative to DMSO in assay [2], in assay [2] (setting [8]) and in assay [2] (setting [9]) were 118% (inactive), 113% and 120%, respectively. The GFP response, % of DMSO is 99.1% (inactive) in assay [4], 95.8% (inactive) in assay [5], 99.3% in assay [5] (setting [6]) and 96% in assay [5] (setting [7]).

Consider `CC(C(=O)O)n1nc(-c2ccccc2)c2ccccc21` (centres undefined), for which the GFP response vs DMSO was 97.8% (inactive) in assay [1], 99.6% in assay [1] (setting [6]), 95.3% in assay [1] (setting [7]) and 99% (inactive) in assay [3]. Also, the GFP response relative to DMSO in assay [2] is 99.5% (inactive); in assay [2] (setting [8]), 101%; in assay [2] (setting [9]), 97.3%. Besides, the GFP response, % of DMSO in assay [4] was 102% (inactive); in assay [5], 102% (inactive); in assay [5] (setting [6]) it was 101%; in assay [5] (setting [7]), 101%.
